Experimental data: PubChem BioAssay
A number with no mark means an inactive call. Records with an inconclusive call do not appear. The source made the active and inactive calls.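 How the source made its calls, unless noted: active means inhibition over a set limit, the all-compound mean plus 3 SD, in both replicate runs; inconclusive means over that limit in just one replicate run; inactive means at or under that limit in both runs.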

Legend:
[1] = S. cerevisiae growth inhibition in permissive medium (OD615), pilot counter-assay for S. cerevisiae lifespan shortening project, permissive growth control (AID 705;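 active means growth inhibition above 25% in both replicates, a cutoff set 3 SD above the mean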); details: OD615, 24 h, at 10 µM, active compounds read high
Method in brief: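 System: S. cerevisiae with engineered DeaD lifespan system / Measured by: absorbance (optical density) at 615 nm / Read-out: reduction in yeast growth (OD615) / Times: 4 h cell pre-growth, 24 h exposure at 30 °C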

[2] = S. cerevisiae growth inhibition in restrictive medium, OD615, pilot screen, restrictive growth control, yeast lifespan reduction project (AID 706;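 active means growth inhibition above a set limit, 3 SD over mean compound inhibition, in both replicates, cut at about 43% in these data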;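 further: modified DeaD lifespan yeast strain shifted to restrictive glucose medium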); details: OD615, 48 h, at 10 µM, active compounds read high
Method in brief: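 System: Engineered S. cerevisiae DeaD strain | Buffer or medium: Glucose-based CSMM-D restrictive medium | Schedule: 4 h pre-incubation, 48 h exposure at 30 °C | Technique: Optical density at 615 nm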

[3] = doxorubicin toxicity protection in MRP-1 cells – H69AR cells, CellTiter-Glo, duplicate, MRP-1 activator project, pilot screen (AID 807;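 active means viability increase at or above a cutoff of the median across tested compounds plus 3 SD, cut at about 8.5% in these data, passing the limit was not always enough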;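 further: compound pretreatment 18-22 h then 72 h combined with doxorubicin; 0% = doxorubicin alone and 100% = vehicle without doxorubicin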); details: H69AR viability with doxorubicin, CellTiter-Glo luminescence; at 10 µM; active compounds read high
[4] = viability of HCT116 without oncogenic beta-catenin – human colon tumor cells, pilot screen (AID 823;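 active means cell viability at or below a set limit in both duplicate runs, the limit being the all-compound median minus 4 SD, cut at about 23% in these data, passing the limit was not always enough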;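 further: 0% = wells killed by 20 µM Hyamine and 100% = untreated DMSO cell wells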); details: HCT116 beta-catenin knockout viability, CellTiter-Glo, 60 h; at 10 µM; active compounds read low
[5] = viability of PTEN-null HCT116 cells – cell-based, HCT116 clonal line, CellTiter-Glo, pilot screen (AID 824;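 active means viability at or below 27.92% in each of two runs, the all-compound median minus 4 SD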;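 further: 0% = 20 µM Hyamine control and 100% = vehicle cell control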); details: HCT116 PTEN-deleted viability, 60 h, at 10 µM, active compounds read low
[6] = RAM pathway blockade in budding yeast – dse1pr::URA3 reporter, 5-FOA selection, pilot screen (AID 869);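 further: 0% = DMSO wells with no growth and 100% = 10 µM 1-NA-PP1 with full growth; RAM network block rescues cells from 5-FOA so hits raise OD615 growth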; details: S. cerevisiae dse1pr::URA3 5-FOA growth, OD615, 2 d; at 10 µM; active compounds read high; strain carries analog-sensitive mutant Cbk1 kinase
[7] = RAM signaling pathway blockade in yeast – S. cerevisiae, Pdr1DBD-CYC8 efflux-inhibited sensitized strain, primary screen (AID 1298;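 active means RAM network inhibition above 8.4% in each of two replicates, 3 SD over the compound average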;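 further: 0% = DMSO untreated cells without growth and 100% = 10 µM 1-NA-PP1 full growth; higher means more yeast growth rescued from 5-FOA killing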); details: S. cerevisiae cbk1-as DSE1-URA3 strain, 5-FOA growth OD615, 2 d; at 50 µM; active compounds read high

O=C(CCCC(=O)n1cnc2ccccc21)n1cnc2ccccc21
growth inhibition [1]: -3.46% | growth inhibition [2]: 4.09% | viability increase [3]: -1.98% | viability [4]: 96.2% | viability [5]: 92.9% | inhibition [6]: 1.08% | RAM network inhibition [7]: 0.98%

Clc1ccccc1CSc1nnc(-c2cccnc2)n1Cc1ccco1
growth inhibition [1]: 2.38% | growth inhibition [2]: 23.5% | viability increase [3]: -4.89% | viability [4]: 90.4% | viability [5]: 91% | inhibition [6]: 1.38% | RAM network inhibition [7]: 4.7%

COc1ccc(-c2cn3c(C)c(C(=O)Nc4ccncc4)sc3n2)cc1
growth inhibition [1]: -4.55% | growth inhibition [2]: -15.3% | viability increase [3]: -3.37% | viability [4]: 102% | viability [5]: 90.1% | inhibition [6]: 3.6% | RAM network inhibition [7]: 5.99%

COCC(=O)Nc1ccc(C(N)=O)cc1
growth inhibition [1]: -13.6% | growth inhibition [2]: -6.43% | viability increase [3]: -0.44% | viability [4]: 96.5% | viability [5]: 95.3% | inhibition [6]: 1.91% | RAM network inhibition [7]: 7.41%

Cc1nnc(SCC(=O)Nc2ccc3c(c2)OCO3)o1
growth inhibition [1]: -0.465% | growth inhibition [2]: -12% | viability increase [3]: -5.27% | viability [4]: 102% | viability [5]: 95.1% | inhibition [6]: 1.41% | RAM network inhibition [7]: 4.08%

Cc1nc(-c2ccc3c(c2)OCO3)cs1
growth inhibition [1]: -3.71% | growth inhibition [2]: -1.42% | viability increase [3]: 0.2% | viability [4]: 102% | viability [5]: 101% | inhibition [6]: 1.68% | RAM network inhibition [7]: 2.38%

CCOC(=O)c1c(C)[nH]c(C(=O)OC)c1CCC(=O)OC
growth inhibition [1]: -9.89% | growth inhibition [2]: -23.6% | viability increase [3]: -2.86% | viability [4]: 90.8% | viability [5]: 91.9% | inhibition [6]: 2.56% | RAM network inhibition [7]: 2.65%

COCCCNC(=O)Cn1ncc2ccsc2c1=O
growth inhibition [1]: -4.86% | growth inhibition [2]: 3.33% | viability increase [3]: 1.3% | viability [4]: 107% | viability [5]: 101% | inhibition [6]: -0.05% | RAM network inhibition [7]: -0.97%

O=C(Nc1nccs1)c1ccc(S(=O)(=O)N2CCCCC2)cc1
growth inhibition [1]: -9.01% | growth inhibition [2]: -1.44% | viability increase [3]: 0.89% | viability [4]: 94% | viability [5]: 90% | inhibition [6]: 1.73% | RAM network inhibition [7]: 5.88%

CC1(C)CC(=O)C2=C(C1)Nc1ccccc1NC2c1cccnc1 (stereo not drawn)
growth inhibition [1]: 7.14% | growth inhibition [2]: 1.02% | viability increase [3]: -3.43% | viability [4]: 96.1% | viability [5]: 93.6% | inhibition [6]: -0.195% | RAM network inhibition [7]: 0.21%

COCc1cc(=O)n2[nH]c(-c3cccc(Br)c3)cc2n1
growth inhibition [1]: -25.1% | growth inhibition [2]: -16.1% | viability increase [3]: -2.23% | viability [4]: 92.9% | viability [5]: 86.7% | inhibition [6]: 0.76% | RAM network inhibition [7]: 5.82%

CCOc1ccc2nc(NC(=O)COC)sc2c1
growth inhibition [1]: -7.05% | growth inhibition [2]: -13.8% | viability increase [3]: 0.64% | viability [4]: 102% | viability [5]: 102% | inhibition [6]: 1.05% | RAM network inhibition [7]: 1.66%

O=C(CCS(=O)(=O)c1ccccc1)Nc1nc(-c2ccccn2)cs1
growth inhibition [1]: -9.64% | growth inhibition [2]: -13.3% | viability increase [3]: -8.92% | viability [4]: 8.11% (active) | viability [5]: 6.03% (active) | inhibition [6]: 1.85% | RAM network inhibition [7]: 3.99%

CCCCCn1c(C(C)NC(=O)CCC)nc2ccccc21 (stereo not drawn)
growth inhibition [1]: -3.78% | growth inhibition [2]: -2.23% | viability increase [3]: -1.22% | viability [4]: 85.7% | viability [5]: 88.7% | inhibition [6]: -0.165% | RAM network inhibition [7]: 2.32%

O=C(NCS(=O)(=O)c1ccccc1)c1ccccc1
growth inhibition [1]: -15.4% | growth inhibition [2]: -4.22% | viability increase [3]: -0.04% | viability [4]: 101% | viability [5]: 101% | inhibition [6]: 0.675% | RAM network inhibition [7]: 1.79%

Cc1ccccc1OCc1nc(-c2ccc(-n3cccc3)cc2)no1
growth inhibition [1]: -22.8% | growth inhibition [2]: -18.9% | viability increase [3]: -0.53% | viability [4]: 81.3% | viability [5]: 84% | inhibition [6]: 2% | RAM network inhibition [7]: 5.61%

O=C(NCCCN1CCCCC1)c1ccc2c(=O)n(CCc3ccccc3)c(=O)[nH]c2c1
growth inhibition [1]: -7.09% | growth inhibition [2]: -6.43% | viability increase [3]: -3.27% | viability [4]: 77.3% | viability [5]: 83% | inhibition [6]: 0.675% | RAM network inhibition [7]: 8.53%

C=C(C)CSc1nnc(-c2cc(OC)c(OC)c(OC)c2)n1N
growth inhibition [1]: 8.03% | growth inhibition [2]: 7.75% | viability increase [3]: -1.01% | viability [4]: 95.2% | viability [5]: 97.8% | inhibition [6]: 0.94% | RAM network inhibition [7]: 4%

O=C(NCCn1cc(SCC(=O)N2CCOCC2)c2ccccc21)c1ccccc1
growth inhibition [1]: 1.06% | growth inhibition [2]: -5.21% | viability increase [3]: 0.4% | viability [4]: 97% | viability [5]: 99.8% | inhibition [6]: -0.225% | RAM network inhibition [7]: 0.78%

COc1cc(C2C3=C(CC(C)(C)CC3=O)N(C)C(=O)N2C)cc(OC)c1OC (stereo not drawn)
growth inhibition [1]: -7.27% | growth inhibition [2]: -16.8% | viability increase [3]: -0.06% | viability [4]: 104% | viability [5]: 103% | inhibition [6]: 0.385% | RAM network inhibition [7]: -0.15%

C=CCN1C(=O)C2C(C(=O)NC)C3(C)C=CC2(O3)C1C(=O)NCc1ccc(OC)cc1 (stereo not drawn)
growth inhibition [1]: -5.37% | growth inhibition [2]: 3.69% | viability increase [3]: 1.33% | viability [4]: 103% | viability [5]: 99.9% | inhibition [6]: 0.89% | RAM network inhibition [7]: 0.49%

COc1ccccc1NC(=O)CSc1nnnn1C
growth inhibition [1]: -4.16% | growth inhibition [2]: -6.61% | viability increase [3]: -1.03% | viability [4]: 105% | viability [5]: 96.4% | inhibition [6]: 1.37% | RAM network inhibition [7]: 3.12%

CCc1nnc(NC(=O)c2ccc(OC)cc2OC)s1
growth inhibition [1]: 16.6% | growth inhibition [2]: 3.21% | viability increase [3]: -1.32% | viability [4]: 109% | viability [5]: 102% | inhibition [6]: 1.68% | RAM network inhibition [7]: 2.76%

COc1ccc(F)cc1S(=O)(=O)Nc1ccc2c(c1)OCCO2
growth inhibition [1]: -3.12% | growth inhibition [2]: -5.07% | viability increase [3]: -1.33% | viability [4]: 91.1% | viability [5]: 86.6% | inhibition [6]: 2.45% | RAM network inhibition [7]: 2.35%
